Experimental data as given in paper PMC3215888 (Cancer Chemotherapy and Pharmacology, 2011).
Values joined by “and” are separate entries in the source; they are usually repeats but may differ in a detail not shown here. Equal values may be shown once. Read-outs that look alike come from different tables or passages of the source.

Experiments:
[1] = tested on: SMS-MSN neuroblastoma cell line; assay: DIMSCAN in vitro testing, 96 h; format: cell-based; conditions: for IC50: Neuroblastoma cell, 96 h
In short: (§1)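 Neuroblastoma and Ewing sarcoma lines, STR-verified and maintained as in the originators' reports. Exposed for 96 h to test compound (DMSO stock diluted in medium) at 1 nM–10 μM. Viable cells quantified by fluorescein diacetate fluorescence with DIMSCAN digital image microscopy. Absolute IC50 = concentration giving 50% growth inhibition vs controls. Relative IC50 = concentration giving 50% of the maximum inhibitory effect.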

[2] = tested on: NB-1643 neuroblastoma cell line; assay: DIMSCAN in vitro testing, 96 h; format: cell-based; conditions: for IC50: NB-1643, 96 h
In short: as §1

[3] = tested on: solid tumor xenograft models; assay: Objective responses across the solid tumor xenograft panel; format: in vivo, mice; conditions: MTD 20.8 mg/kg
In short: (§2)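 Female CB17 scid mice bearing subcutaneous tumors, 10 per group. Dosed by oral gavage twice daily, 5 days weekly for 6 weeks, at 20.8, 10.4, 5.2 or 2.6 mg/kg, in 10% 2-hydroxypropyl-β-cyclodextrin/1% sodium bicarbonate. Event = quadrupled tumor volume; EFS by Kaplan–Meier, exact log-rank test. Per-mouse scores PD/SD/PR (≥50% regression)/CR (<0.10 cm3)/MCR; group median reported. PR, CR and MCR count as objective responses.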

[4] = tested on: Aurora kinase A mutation (T217D); conditions: cited from earlier work
[5] = tested on: OS-1 Osteosarcoma xenograft; format: in vivo, mice
In short: as §2

[6] = Plasma pharmacokinetics after a single oral dose, LC/MS/MS; format: in vivo, non-tumored scid mice; conditions: scid, mouse
[7] = tested on: NB-EBc1 neuroblastoma cell line; assay: DIMSCAN in vitro testing, 96 h; format: cell-based; conditions: for IC50: Neuroblastoma cell, 96 h
In short: as §1

neuroblastoma cell lines = assay: DIMSCAN in vitro testing, 96 h, neuroblastoma panel; format: cell-based
In short: as §1

Aurora kinase A = conditions: cited from earlier work
[8] = patients, 50 mg BID for 7 days; cited from earlier work
[9] = tested on: CHLA-32 Ewing sarcoma cell line; assay: DIMSCAN in vitro testing, 96 h; format: cell-based; conditions: for IC50: 96 h
In short: as §1

[10] = tested on: CHLA-56 Ewing sarcoma cell line; assay: DIMSCAN in vitro testing, 96 h; format: cell-based
In short: as §1

[11] = tested on: SK-N-BE(2) neuroblastoma cell line; assay: DIMSCAN in vitro testing, 96 h; format: cell-based; conditions: minimum T/C
In short: as §1

[12] = tested on: Ewing sarcoma (n = 11) and neuroblastoma (n = 17) cell lines; assay: DIMSCAN in vitro testing, 96 h, whole extended panel; format: cell-based
[13] = tested on: CHLA-9 Ewing sarcoma cell line; assay: DIMSCAN in vitro testing, 96 h; format: cell-based; conditions: for IC50: 96 h
In short: as §1

[14] = tested on: PPTP in vivo xenograft models; assay: Objective responses by AURKA copy number; set-up: species or system mice; conditions: MTD
Ewing sarcoma cell lines = assay: DIMSCAN in vitro testing, 96 h, Ewing panel; format: cell-based
In short: as §1

KT-10 Wilms xenograft = format: in vivo, mice
In short: as §2

[15] = tested on: solid tumor and ALL xenograft models; assay: EFS activity across all xenograft models at the MTD; format: in vivo, mice; conditions: MTD 20.8 mg/kg

COc1cc(Nc2ncc3c(n2)-c2ccc(Cl)cc2C(c2c(F)cccc2OC)=NC3)ccc1C(=O)O [MLN8237]
IC50 ([1]; read-out: Absolute IC50): 22 nM | IC50 ([1]; read-out: Relative IC50): 17 nM | Ymin ([1]; SMS-MSN, minimum T/C): 16.1% | IC50 ([2]; read-out: Absolute IC50): 37 nM | IC50 ([2]; read-out: Relative IC50): 32 nM | Ymin ([2]; NB-1643, minimum T/C): 10.2% | objective responses out of 9 models in the solid tumor panel [3]: 5 | inhibition of Aurora kinase A T217D mutant [4]: impervious | EFS T/C ([5]; 2.6 mg/kg): >1.5 | Median group response ([5]; 2.6 mg/kg): PD2 (if the TGD value >1.5, the mouse was considered PD2) | Response activity ([5]; 2.6 mg/kg): Int | Tumor volume T/C ([5]; 2.6 mg/kg): 0.75 | Median RTV/hCD45 at end of study ([5]; 2.6 mg/kg): 3.5 | EFS T/C ([5]; 5.2 mg/kg): >1.5 | Median group response ([5]; 5.2 mg/kg): PD2 (if the TGD value >1.5, the mouse was considered PD2) | Response activity ([5]; 5.2 mg/kg): Int | Tumor volume T/C ([5]; 5.2 mg/kg): 0.70 | Median RTV/hCD45 at end of study ([5]; 5.2 mg/kg): 3.4 | EFS T/C ([5]; 10.4 mg/kg): >1.5 | Median group response ([5]; 10.4 mg/kg): PD2 (if the TGD value >1.5, the mouse was considered PD2) | Response activity ([5]; 10.4 mg/kg): Int | Tumor volume T/C ([5]; 10.4 mg/kg): 0.56 | Median RTV/hCD45 at end of study ([5]; 10.4 mg/kg): 2.0 | EFS T/C ([5]; 20.8 mg/kg): >1.5 | Response activity ([5]; 20.8 mg/kg): Int | Tumor volume T/C ([5]; 20.8 mg/kg): 0.45 | Median RTV/hCD45 at end of study ([5]; 20.8 mg/kg): 0.8 | concentration at 12 h ([6]; oral, 10 mg/kg): 1200 nM | concentration at 12 h ([6]; oral, 10.4 mg/kg): 1200 nM | AUC(0-t) ([6]; po, 10 mg/kg): 39 µM·h | Cmax ([6]; po, 10 mg/kg, C max, single oral 10 mg/kg, mice): 15800 nM | AUC(0-t) ([6]; po, 10.4 mg/kg): 60.3 µM·h | Cmax ([6]; po, 10.4 mg/kg): 24800 nM | Tmax ([6]; po, 10.4 mg/kg): 30 min | AUC(0-t) ([6]; po, 20.8 mg/kg): 78.4 µM·h | Tmax ([6]; po, 20.8 mg/kg): 30 min | concentration at 12 h ([6]; po, 20.8 mg/kg): 1800 nM | Ymin ([7]; NB-EBc1, minimum T/C): 3.6% | IC50 ([7]; read-out: Absolute IC50): 50 nM | IC50 ([7]; read-out: Relative IC50): 49 nM | IC50 (neuroblastoma cell lines; Neuroblastoma cell, read-out: relative IC50 values, neuroblastoma panel): 23 nM | median Ymin, neuroblastoma cell lines (neuroblastoma cell lines; median of neuroblastoma panel): 10.4% | specificity for Aurora kinase A inhibition versus Aurora kinase B (Aurora kinase A): 200 fold | average trough concentrations [8]: exceeded 1 μM | IC50 ([9]; read-out: Absolute IC50): 136 nM | IC50 ([9]; read-out: Relative IC50): 92 nM | Ymin ([9]; CHLA-32, minimum T/C): 13.1% | IC50 ([10]; 96 h): > 10000 nM | Ymin ([10]; CHLA-56, minimum T/C): 48.1% | Ymin [11]: 16.5% | Ymin, maximum ([12]; maximum of 28 cell lines): 48.1% | Ymin, median ([12]; median of 28 cell lines): 10.9% | Ymin, minimum ([12]; minimum of 28 cell lines): 0.5% | IC50 ([12]; read-out: Absolute IC50, maximum): 10000 nM | IC50 ([12]; read-out: Absolute IC50, median): 37 nM | IC50 ([12]; read-out: Absolute IC50, minimum): 10 nM | IC50 ([12]; read-out: Relative IC50, maximum): 10000 nM | IC50 ([12]; read-out: Relative IC50, median): 32 nM | IC50 ([12]; read-out: Relative IC50, minimum): 9 nM | IC50 ([13]; read-out: Absolute IC50): 18 nM | IC50 ([13]; read-out: Relative IC50): 16 nM | Ymin ([13]; CHLA-9, minimum T/C): 4.2% | objective responses in tumors with decreased AURKA copy number [14]: 5/8 | objective responses in tumors with increased AURKA gene copy number [14]: 2/14 and 2 | median Ymin, Ewing cell lines (Ewing sarcoma cell lines; median of Ewing panel): 11.4% | IC50 (Ewing sarcoma cell lines; read-out: relative IC50 values, Ewing sarcoma cell lines): 58 nM | EFS T/C (KT-10 Wilms xenograft; 2.6 mg/kg): 1.0 | EFS activity (KT-10 Wilms xenograft; 2.6 mg/kg): Low | Estimate of median time to event (KT-10 Wilms xenograft; 2.6 mg/kg): 9.6 days | Median group response (KT-10 Wilms xenograft; 2.6 mg/kg): PD1 (if the TGD value ≤1.5, that mouse was considered PD1) | Response activity (KT-10 Wilms xenograft; 2.6 mg/kg): Low | Tumor volume T/C (KT-10 Wilms xenograft; 2.6 mg/kg): 0.84 | Median RTV/hCD45 at end of study (KT-10 Wilms xenograft; 2.6 mg/kg): >4 | EFS T/C (KT-10 Wilms xenograft; 5.2 mg/kg): 1.7 | EFS activity (KT-10 Wilms xenograft; 5.2 mg/kg): Low | Estimate of median time to event (KT-10 Wilms xenograft; 5.2 mg/kg): 16.0 days | Median group response (KT-10 Wilms xenograft; 5.2 mg/kg): PD2 (if the TGD value >1.5, the mouse was considered PD2) | Response activity (KT-10 Wilms xenograft; 5.2 mg/kg): Int | Tumor volume T/C (KT-10 Wilms xenograft; 5.2 mg/kg): 0.71 | Median RTV/hCD45 at end of study (KT-10 Wilms xenograft; 5.2 mg/kg): >4 | EFS T/C (KT-10 Wilms xenograft; 10.4 mg/kg): 1.5 | EFS activity (KT-10 Wilms xenograft; 10.4 mg/kg): Low | Estimate of median time to event (KT-10 Wilms xenograft; 10.4 mg/kg): 14.6 days | Median group response (KT-10 Wilms xenograft; 10.4 mg/kg): PD1 (if the TGD value ≤1.5, that mouse was considered PD1) | Response activity (KT-10 Wilms xenograft; 10.4 mg/kg): Low | Tumor volume T/C (KT-10 Wilms xenograft; 10.4 mg/kg): 0.53 | Median RTV/hCD45 at end of study (KT-10 Wilms xenograft; 10.4 mg/kg): >4 | EFS T/C (KT-10 Wilms xenograft; 20.8 mg/kg): >4.4 | EFS activity (KT-10 Wilms xenograft; 20.8 mg/kg): High | Median group response (KT-10 Wilms xenograft; 20.8 mg/kg): MCR | Response activity (KT-10 Wilms xenograft; 20.8 mg/kg): High | Tumor volume T/C (KT-10 Wilms xenograft; 20.8 mg/kg): 0.35 | Median RTV/hCD45 at end of study (KT-10 Wilms xenograft; 20.8 mg/kg): 0.0 | evaluable lines meeting the criteria for high activity (EFS T/C) [15]: Eight out of 11
